{
  "source": "ChEMBL document CHEMBL4229410",
  "about": "“Facile construction of fused benzimidazole-isoquinolinones that induce cell-cycle arrest and apoptosis in colorectal cancer cells” (Bioorg Med Chem, 2018)",
  "key": {"SW-620 [1]": {"system": "SW-620", "assay": "Induction of apoptosis in human SW620 cells assessed as increase in apoptotic bodies after 48 hrs by Hoechst 33342 staining based fluorescence microscopic analysis", "assay_type": "functional, cell-based"}, "[2]": {"target": "T1, Mitogen-activated protein kinase 3 (Homo sapiens, UniProt P27361)", "T1 sequence (P27361 whole entry, the tested form may be a part)": "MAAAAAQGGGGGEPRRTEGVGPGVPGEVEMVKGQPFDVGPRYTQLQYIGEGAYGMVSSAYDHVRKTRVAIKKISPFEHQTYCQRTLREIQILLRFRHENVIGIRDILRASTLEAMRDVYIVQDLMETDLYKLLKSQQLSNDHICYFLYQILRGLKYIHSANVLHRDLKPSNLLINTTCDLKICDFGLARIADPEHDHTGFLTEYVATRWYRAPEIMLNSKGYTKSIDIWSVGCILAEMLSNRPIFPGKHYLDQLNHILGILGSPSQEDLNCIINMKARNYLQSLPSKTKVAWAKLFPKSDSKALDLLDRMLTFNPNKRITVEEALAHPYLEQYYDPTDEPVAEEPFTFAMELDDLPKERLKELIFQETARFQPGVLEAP", "assay": "Inhibition of full length human ERK1 (M1 to P379 residues) expressed in bacterial expression system assessed as residual activity at 5 uM by KINOMEscan assay relative to control"}, "[3]": {"target": "Tyrosine-protein kinase ABL1 (Homo sapiens, UniProt P00519)", "assay": "Binding affinity to human phosphorylated ABL1 (S229 to K512 residues) expressed in mammalian expression system by KINOMEscan assay"}, "[4]": {"target": "RAC-alpha serine/threonine-protein kinase (Homo sapiens, UniProt P31749)", "assay": "Inhibition of human AKT1 expressed in bacterial expression system assessed as residual activity at 5 uM by KINOMEscan assay relative to control"}, "[5]": {"target": "Vascular endothelial growth factor receptor 2 (Homo sapiens, UniProt P35968)", "sequence (P35968 whole entry, the tested form may be a part)": "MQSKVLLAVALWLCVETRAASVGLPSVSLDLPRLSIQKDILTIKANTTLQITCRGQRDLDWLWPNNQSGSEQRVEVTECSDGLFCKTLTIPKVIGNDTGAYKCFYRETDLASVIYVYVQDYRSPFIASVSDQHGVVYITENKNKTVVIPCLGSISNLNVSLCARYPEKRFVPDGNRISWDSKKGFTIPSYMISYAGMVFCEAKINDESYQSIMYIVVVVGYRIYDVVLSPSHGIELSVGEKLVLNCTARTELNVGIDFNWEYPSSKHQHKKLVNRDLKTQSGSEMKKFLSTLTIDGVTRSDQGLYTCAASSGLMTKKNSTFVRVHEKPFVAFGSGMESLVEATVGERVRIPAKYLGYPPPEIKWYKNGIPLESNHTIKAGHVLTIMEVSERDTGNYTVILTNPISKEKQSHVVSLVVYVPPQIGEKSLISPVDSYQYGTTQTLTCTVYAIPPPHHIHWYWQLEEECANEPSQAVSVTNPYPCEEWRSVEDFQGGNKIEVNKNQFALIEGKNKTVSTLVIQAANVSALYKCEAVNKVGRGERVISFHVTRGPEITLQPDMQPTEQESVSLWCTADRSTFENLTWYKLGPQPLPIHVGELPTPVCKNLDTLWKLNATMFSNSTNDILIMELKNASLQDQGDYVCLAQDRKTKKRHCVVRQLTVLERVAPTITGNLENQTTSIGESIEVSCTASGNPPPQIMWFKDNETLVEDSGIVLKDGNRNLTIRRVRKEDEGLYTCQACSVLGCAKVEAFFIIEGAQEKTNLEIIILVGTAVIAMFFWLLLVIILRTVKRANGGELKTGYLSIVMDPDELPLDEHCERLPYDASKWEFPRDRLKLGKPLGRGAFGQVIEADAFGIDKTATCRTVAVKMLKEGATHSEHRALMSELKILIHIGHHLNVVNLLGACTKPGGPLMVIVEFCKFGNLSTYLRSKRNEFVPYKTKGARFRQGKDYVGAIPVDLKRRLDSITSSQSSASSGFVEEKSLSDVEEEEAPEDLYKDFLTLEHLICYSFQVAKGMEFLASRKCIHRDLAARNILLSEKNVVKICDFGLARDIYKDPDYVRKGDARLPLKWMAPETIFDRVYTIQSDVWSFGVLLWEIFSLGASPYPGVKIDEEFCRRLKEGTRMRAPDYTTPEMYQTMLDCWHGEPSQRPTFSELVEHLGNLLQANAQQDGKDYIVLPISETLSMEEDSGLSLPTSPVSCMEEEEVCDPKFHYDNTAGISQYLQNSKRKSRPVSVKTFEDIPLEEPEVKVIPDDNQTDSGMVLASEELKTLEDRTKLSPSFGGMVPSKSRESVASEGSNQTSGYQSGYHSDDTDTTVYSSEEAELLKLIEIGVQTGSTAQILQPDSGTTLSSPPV", "assay": "Inhibition of human VEGFR2 (R787 to P1253 residues) expressed in mammalian expression system assessed as residual activity at 5 uM by KINOMEscan assay relative to control"}, "HT-29 [6]": {"system": "HT-29", "assay": "Induction of apoptosis in human HT-29 cells assessed as increase in PARP activation after 48 hrs by Western blot analysis", "assay_type": "functional, cell-based", "in_short": "(§1)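 HT29 or SW620 cells were treated at 0, 25, 50 and 75 μM for 48 h and lysed in RIPA with protease and phosphatase inhibitors. Protein was quantified by BCA. 50 μg lysate was run on 8–15% SDS-PAGE and transferred to PVDF. Blocking was 5% BSA/TBST for 2 h; primary antibodies were applied overnight at 4 °C, then HRP secondary 1 h at room temperature.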"}, "[7]": {"target": "Cyclin-dependent kinase 7 (Homo sapiens, UniProt P50613)", "sequence (P50613 whole entry, the tested form may be a part)": "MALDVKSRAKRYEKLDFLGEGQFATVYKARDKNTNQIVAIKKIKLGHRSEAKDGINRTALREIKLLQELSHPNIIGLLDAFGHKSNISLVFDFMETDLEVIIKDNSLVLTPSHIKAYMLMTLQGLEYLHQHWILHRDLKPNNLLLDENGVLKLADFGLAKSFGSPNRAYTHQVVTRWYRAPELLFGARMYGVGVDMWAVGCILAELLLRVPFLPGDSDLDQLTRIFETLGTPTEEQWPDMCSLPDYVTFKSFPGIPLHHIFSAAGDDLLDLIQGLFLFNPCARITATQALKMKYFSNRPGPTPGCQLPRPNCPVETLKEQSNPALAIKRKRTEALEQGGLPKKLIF", "assay": "Inhibition of full length human CDK7 (M1 to L344 residues) expressed in mammalian expression system assessed as residual activity at 5 uM by KINOMEscan assay relative to control"}, "SW-620 [8]": {"system": "SW-620", "assay": "Down regulation of cyclin-B1 expression in human SW620 cells after 48 hrs by Western blot analysis", "assay_type": "functional, cell-based", "in_short": "as §1"}, "[9]": {"target": "Receptor-type tyrosine-protein kinase FLT3 (Homo sapiens, UniProt P36888)", "sequence (P36888 whole entry, the tested form may be a part)": "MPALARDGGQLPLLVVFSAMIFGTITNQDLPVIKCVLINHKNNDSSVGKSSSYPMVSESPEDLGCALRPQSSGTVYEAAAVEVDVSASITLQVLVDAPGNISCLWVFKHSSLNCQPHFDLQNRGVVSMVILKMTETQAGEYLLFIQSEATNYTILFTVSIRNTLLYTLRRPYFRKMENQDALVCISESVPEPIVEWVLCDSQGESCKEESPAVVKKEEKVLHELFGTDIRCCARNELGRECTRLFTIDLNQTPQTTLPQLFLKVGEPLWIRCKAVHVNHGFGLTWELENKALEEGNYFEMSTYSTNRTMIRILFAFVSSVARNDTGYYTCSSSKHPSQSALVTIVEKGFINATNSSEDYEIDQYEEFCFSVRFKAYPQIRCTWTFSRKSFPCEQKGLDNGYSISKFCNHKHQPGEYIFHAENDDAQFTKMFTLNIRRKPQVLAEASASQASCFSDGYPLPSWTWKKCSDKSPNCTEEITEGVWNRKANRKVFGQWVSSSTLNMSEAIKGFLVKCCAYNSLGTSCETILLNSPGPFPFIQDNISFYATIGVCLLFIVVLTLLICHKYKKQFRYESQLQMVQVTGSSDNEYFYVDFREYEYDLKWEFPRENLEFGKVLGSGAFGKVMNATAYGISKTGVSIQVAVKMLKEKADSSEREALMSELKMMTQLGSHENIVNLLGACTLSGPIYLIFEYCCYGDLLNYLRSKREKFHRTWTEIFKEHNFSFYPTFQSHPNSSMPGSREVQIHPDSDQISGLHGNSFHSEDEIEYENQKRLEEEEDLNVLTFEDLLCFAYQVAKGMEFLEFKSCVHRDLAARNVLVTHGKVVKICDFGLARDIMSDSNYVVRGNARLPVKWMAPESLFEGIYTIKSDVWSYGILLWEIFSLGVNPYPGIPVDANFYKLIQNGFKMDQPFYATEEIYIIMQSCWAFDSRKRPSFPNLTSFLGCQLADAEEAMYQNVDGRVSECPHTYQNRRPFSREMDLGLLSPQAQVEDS", "assay": "Binding affinity to human FLT3 (V592 to Y969 residues) expressed in bacterial expression system by KINOMEscan assay"}, "[10]": {"target": "Serine/threonine-protein kinase DCLK1 (Homo sapiens, UniProt O15075)", "assay": "Binding affinity to partial length human DCAMKL1 (L270 to A662 residues) expressed in mammalian expression system by KINOMEscan assay"}, "[11]": {"assay": "Growth inhibition of human FHC cells after 48 hrs by MTT assay", "assay_type": "cell-based"}, "[12]": {"system": "Tyrosine-protein kinase ABL1 (Homo sapiens), P00519 [T315I]", "assay": "Inhibition of human phosphorylated ABL1 T315I mutant (S229 to K512 residues) expressed in mammalian expression system assessed as residual activity at 5 uM by KINOMEscan assay relative to control"}, "[13]": {"target": "cAMP-dependent protein kinase catalytic subunit alpha (Homo sapiens, UniProt P17612)", "assay": "Inhibition of human PKACalpha (G10 to F351 residues) expressed in bacterial expression system assessed as residual activity at 5 uM by KINOMEscan assay relative to control"}, "SW-620 [14]": {"system": "SW-620", "assay": "Induction of apoptosis in human SW620 cells assessed as live cells at 75 uM after 48 hrs by Annexin-V-FITC/propidium iodide staining based flow cytometry (reference value: 97.5%)", "assay_type": "functional"}, "[15]": {"target": "T1, Mitogen-activated protein kinase 3", "assay": "Binding affinity to full length human ERK1 (M1 to P379 residues) expressed in bacterial expression system by KINOMEscan assay"}, "[16]": {"target": "Tyrosine-protein kinase BTK (Homo sapiens, UniProt Q06187)", "sequence (Q06187 whole entry, the tested form may be a part)": "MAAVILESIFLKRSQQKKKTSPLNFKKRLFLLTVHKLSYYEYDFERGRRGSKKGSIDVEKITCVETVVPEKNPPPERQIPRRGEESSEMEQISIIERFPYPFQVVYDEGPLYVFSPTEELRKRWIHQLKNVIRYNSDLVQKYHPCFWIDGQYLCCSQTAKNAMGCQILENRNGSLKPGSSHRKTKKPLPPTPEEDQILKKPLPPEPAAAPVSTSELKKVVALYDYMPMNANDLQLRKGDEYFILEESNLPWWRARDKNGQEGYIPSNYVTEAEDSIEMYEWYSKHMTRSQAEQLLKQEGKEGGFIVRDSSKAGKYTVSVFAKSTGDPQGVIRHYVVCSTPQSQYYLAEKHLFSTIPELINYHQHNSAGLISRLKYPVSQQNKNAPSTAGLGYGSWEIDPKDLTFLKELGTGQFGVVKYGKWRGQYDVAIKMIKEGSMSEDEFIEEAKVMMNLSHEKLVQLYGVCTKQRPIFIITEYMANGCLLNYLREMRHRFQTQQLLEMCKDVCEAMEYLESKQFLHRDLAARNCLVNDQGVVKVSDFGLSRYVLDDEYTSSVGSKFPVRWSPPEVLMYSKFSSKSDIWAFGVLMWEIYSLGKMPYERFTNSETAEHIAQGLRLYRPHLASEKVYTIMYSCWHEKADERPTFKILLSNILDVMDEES", "assay": "Inhibition of full length human BTK (M1 to S659 residues) expressed in mammalian expression system assessed as residual activity at 5 uM by KINOMEscan assay relative to control"}, "[17]": {"target": "T2, Casein kinase I isoform delta (Homo sapiens, UniProt P48730)", "assay": "Binding affinity to full length human CSNK1D (M1 to K409 residues) expressed in bacterial expression system by KINOMEscan assay"}, "[18]": {"target": "T2, Casein kinase I isoform delta", "assay": "Inhibition of full length human CSNK1D (M1 to K409 residues) expressed in bacterial expression system assessed as residual activity at 5 uM by KINOMEscan assay relative to control"}, "HT-29 [19]": {"system": "HT-29", "assay": "Cell cycle arrest in human HT-29 cells assessed as accumulation at S-phase at 25 uM after 48 hrs by propidium iodide staining based flow cytometry (reference value: 37.82%)", "assay_type": "functional"}, "[20]": {"target": "Cyclin-dependent kinase 2 (Homo sapiens, UniProt P24941)", "assay": "Inhibition of full length human CDK2 (M1 to L298 residues) expressed in bacterial expression system assessed as residual activity at 5 uM by KINOMEscan assay relative to control"}, "[21]": {"target": "Proto-oncogene tyrosine-protein kinase receptor Ret (Homo sapiens, UniProt P07949)", "assay": "Inhibition of human RET (E713 to D1014 residues) expressed in bacterial expression system assessed as residual activity at 5 uM by KINOMEscan assay relative to control"}, "[22]": {"target": "Mitogen-activated protein kinase kinase kinase 9 (Homo sapiens, UniProt P80192)", "assay": "Inhibition of human MLK1 (V88 to W426 residues) expressed in bacterial expression system assessed as residual activity at 5 uM by KINOMEscan assay relative to control"}, "[23]": {"system": "Epidermal growth factor receptor (Homo sapiens), P00533 [L858R]", "assay": "Inhibition of partial length human EGFR (R669 to V1011 residues) L858R mutant expressed in bacterial expression system assessed as residual activity at 5 uM by KINOMEscan assay relative to control"}, "[24]": {"target": "Serine/threonine-protein kinase PAK 1 (Homo sapiens, UniProt Q13153)", "assay": "Binding affinity to human PAK1 (S149 to H545 residues) expressed in bacterial expression system by KINOMEscan assay"}, "SW-620 [25]": {"system": "SW-620", "assay": "Effect on total AKT expression in human SW620 cells up to 75 uM after 48 hrs by Western blot analysis", "assay_type": "ADME, cell-based", "settings": "sw-620, 48 h", "in_short": "as §1"}, "[26]": {"system": "Mast/stem cell growth factor receptor Kit (Homo sapiens), P10721 [V559D,T670I]", "sequence (P10721 whole entry V559D/T670I, the tested form may be a part)": "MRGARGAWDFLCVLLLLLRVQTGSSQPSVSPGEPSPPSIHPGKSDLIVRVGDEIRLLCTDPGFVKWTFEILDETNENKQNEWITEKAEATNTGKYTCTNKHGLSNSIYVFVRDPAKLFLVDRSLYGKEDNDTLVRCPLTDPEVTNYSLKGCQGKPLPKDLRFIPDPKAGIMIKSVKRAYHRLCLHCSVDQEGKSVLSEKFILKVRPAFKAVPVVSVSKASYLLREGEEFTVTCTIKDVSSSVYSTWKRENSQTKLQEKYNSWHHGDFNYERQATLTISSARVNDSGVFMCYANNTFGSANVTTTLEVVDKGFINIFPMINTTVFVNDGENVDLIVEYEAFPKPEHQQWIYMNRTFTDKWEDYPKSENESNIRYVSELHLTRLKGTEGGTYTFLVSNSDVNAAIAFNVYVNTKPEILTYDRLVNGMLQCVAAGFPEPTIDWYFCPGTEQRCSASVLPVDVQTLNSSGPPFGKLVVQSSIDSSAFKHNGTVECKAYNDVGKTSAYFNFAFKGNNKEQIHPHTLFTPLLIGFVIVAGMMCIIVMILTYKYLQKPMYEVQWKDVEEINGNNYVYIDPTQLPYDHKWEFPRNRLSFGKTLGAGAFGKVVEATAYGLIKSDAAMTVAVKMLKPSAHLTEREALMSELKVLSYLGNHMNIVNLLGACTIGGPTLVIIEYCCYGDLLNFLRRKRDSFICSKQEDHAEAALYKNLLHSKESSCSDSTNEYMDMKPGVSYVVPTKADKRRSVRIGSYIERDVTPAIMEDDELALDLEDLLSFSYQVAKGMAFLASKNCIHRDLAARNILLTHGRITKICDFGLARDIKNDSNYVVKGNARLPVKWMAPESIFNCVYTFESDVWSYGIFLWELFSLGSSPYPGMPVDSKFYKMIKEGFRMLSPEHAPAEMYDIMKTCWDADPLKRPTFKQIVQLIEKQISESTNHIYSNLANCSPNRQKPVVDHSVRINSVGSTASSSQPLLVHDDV", "assay": "Inhibition of human KIT (I571 to D952 residues) V559D/T670I double mutant expressed in bacterial expression system assessed as residual activity at 5 uM by KINOMEscan assay relative to control"}, "[27]": {"target": "RAC-beta serine/threonine-protein kinase (Homo sapiens, UniProt P31751)", "assay": "Binding affinity to human AKT2 expressed in bacterial expression system by KINOMEscan assay"}, "SW-620 [28]": {"system": "SW-620", "assay": "Cell cycle arrest in human SW620 cells assessed as accumulation at G1-phase at 50 uM after 48 hrs by propidium iodide staining based flow cytometry (reference value: 40.56%)", "assay_type": "functional"}, "[29]": {"target": "Epidermal growth factor receptor (Homo sapiens, UniProt P00533, L858R)", "assay": "Binding affinity to partial length human EGFR (R669 to V1011 residues) L858R mutant expressed in bacterial expression system by KINOMEscan assay"}},
  "data": [
    {"smiles": "CC(C)CN(C(=O)c1cccnc1)c1c2ccccc2c(=O)n2c1[nH]c1ccccc12", "values": [
      {"measurement": "Activity", "setting": "SW-620 [1]", "result": "Dose-dependent effect"},
      {"measurement": "Activity", "setting": "[2]", "result": 82, "unit": "%"},
      {"measurement": "Kd", "setting": "[3]", "result": "≥ 5", "unit": "µM"},
      {"measurement": "Activity", "setting": "[4]", "result": 98, "unit": "%"},
      {"measurement": "Activity", "setting": "[5]", "result": 98, "unit": "%"},
      {"measurement": "Activity", "setting": "HT-29 [6]", "result": "Dose-dependent effect"},
      {"measurement": "Activity", "setting": "[7]", "result": 100, "unit": "%"},
      {"measurement": "Activity", "setting": "SW-620 [8]", "result": "Dose-dependent effect"},
      {"measurement": "Kd", "setting": "[9]", "result": "≥ 5", "unit": "µM"},
      {"measurement": "Kd", "setting": "[10]", "result": "≥ 5", "unit": "µM"},
      {"measurement": "GI50 at 48 h", "setting": "[11]", "result": "> 200", "unit": "µM"},
      {"measurement": "Activity", "setting": "[12]", "result": 90, "unit": "%"},
      {"measurement": "Activity", "setting": "[13]", "result": 88, "unit": "%"},
      {"measurement": "Activity", "setting": "SW-620 [14]", "result": 76.7, "unit": "%"},
      {"measurement": "Kd", "setting": "[15]", "result": "≥ 5", "unit": "µM"},
      {"measurement": "Activity", "setting": "[16]", "result": 74, "unit": "%"},
      {"measurement": "Kd", "setting": "[17]", "result": "≥ 5", "unit": "µM"},
      {"measurement": "Activity", "setting": "[18]", "result": 90, "unit": "%"},
      {"measurement": "Activity", "setting": "HT-29 [19]", "result": 37.2, "unit": "%"},
      {"measurement": "Activity", "setting": "[20]", "result": 97, "unit": "%"},
      {"measurement": "Activity", "setting": "[21]", "result": 100, "unit": "%"},
      {"measurement": "Activity", "setting": "[22]", "result": 84, "unit": "%"},
      {"measurement": "Activity", "setting": "[23]", "result": 92, "unit": "%"},
      {"measurement": "Kd", "setting": "[24]", "result": "≥ 5", "unit": "µM"},
      {"measurement": "Activity", "setting": "SW-620 [25]", "result": "Non-Toxic"},
      {"measurement": "Activity", "setting": "[26]", "result": 98, "unit": "%"},
      {"measurement": "Kd", "setting": "[27]", "result": "≥ 5", "unit": "µM"},
      {"measurement": "Activity", "setting": "SW-620 [28]", "result": 46.19, "unit": "%"},
      {"measurement": "Kd", "setting": "[29]", "result": "≥ 5", "unit": "µM"}
    ]}
  ]
}
